Tests used:
[1] = target: Aurora kinase A (Homo sapiens, UniProt O14965, T288D); test: Inhibition of Aurora kinase A T288D mutant expressed in Escherichia coli BL21 DE3
[2] = tested on: T1, Aurora kinase A (Homo sapiens), O14965 [T288D]; test: Inhibition of Aurora kinase A T288D mutant expressed in Escherichia coli BL21 DE3 at 10 uM
T1 sequence (whole entry): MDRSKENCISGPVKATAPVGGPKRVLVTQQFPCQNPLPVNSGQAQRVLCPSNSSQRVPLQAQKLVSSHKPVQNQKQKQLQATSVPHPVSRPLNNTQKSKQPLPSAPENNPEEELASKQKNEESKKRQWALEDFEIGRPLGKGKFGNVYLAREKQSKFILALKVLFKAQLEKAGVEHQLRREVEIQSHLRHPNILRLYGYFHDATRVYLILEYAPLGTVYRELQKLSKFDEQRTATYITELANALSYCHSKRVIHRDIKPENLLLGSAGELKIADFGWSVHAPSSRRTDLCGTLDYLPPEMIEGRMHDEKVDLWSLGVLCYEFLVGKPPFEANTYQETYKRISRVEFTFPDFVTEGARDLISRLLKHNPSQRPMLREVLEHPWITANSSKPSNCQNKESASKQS

[3] = target: Aurora kinase A (Homo sapiens) (UniProt O14965); test: Inhibition of Aurora kinase A Thr288 autophosphorylation in human HCT116 cells by Western blot; format: cell-based; settings: HCT-116
How it was run: (§1)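 HCT-116 cells, 4 × 10^5 per well, were seeded for 24 h and synchronized with 40 ng/mL nocodazole for 16 h. They were then exposed to compound at 0.625–40 µM for 2 h at 37 °C. Cells were lysed in SDS sample buffer (pH 6.8, 2% SDS) at 95 °C for 10 min, and 50 µg was run on SDS-PAGE. Blots were probed for phospho-Aurora A (Thr288) and phospho-histone H3 (Ser10) with HRP detection.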

[4] = target: Aurora kinase B (Homo sapiens) (UniProt Q96GD4); test: Inhibition of Aurora kinase B in human HCT116 cells assessed as reduced phosphorylated histone H3 levels by Western blot; format: cell-based; settings: HCT-116; how it was run: as §1
[5] = target: Tyrosine-protein kinase ABL1 (Homo sapiens) (UniProt P00519); test: Inhibition of ABL1 at 1 uM relative to control
[6] = target: RAC-alpha serine/threonine-protein kinase (Homo sapiens) (UniProt P31749); test: Inhibition of AKT1 at 1 uM relative to control
[7] = target: ALK tyrosine kinase receptor (Homo sapiens) (UniProt Q9UM73); test: Inhibition of ALK at 1 uM relative to control
[8] = target: 5'-AMP-activated protein kinase catalytic subunit alpha-1 (Homo sapiens) (UniProt Q13131); test: Inhibition of AMPK alpha-1/beta-1/gamma-1 at 1 uM relative to control
[9] = target: Aurora kinase A (Homo sapiens) (UniProt O14965); test: Inhibition of AURKA at 1 uM relative to control
[10] = target: Aurora kinase B (Homo sapiens) (UniProt Q96GD4); test: Inhibition of AURKB at 1 uM relative to control
[11] = target: Aurora kinase C (Homo sapiens) (UniProt Q9UQB9); test: Inhibition of AURKC at 1 uM relative to control
[12] = target: Cyclin-dependent kinase 2 (Homo sapiens) (UniProt P24941); test: Inhibition of CDK2/Cyclin A at 1 uM relative to control
[13] = target: Serine/threonine-protein kinase Chk1 (Homo sapiens) (UniProt O14757); test: Inhibition of CHK1 at 1 uM relative to control
[14] = target: Epidermal growth factor receptor (Homo sapiens) (UniProt P00533); test: Inhibition of EGFR at 1 uM relative to control
[15] = target: Ephrin type-A receptor 1 (Homo sapiens) (UniProt P21709); test: Inhibition of EPHA1 at 1 uM relative to control
[16] = target: Receptor tyrosine-protein kinase erbB-2 (Homo sapiens) (UniProt P04626); test: Inhibition of ERBB2 at 1 uM relative to control
[17] = target: Vascular endothelial growth factor receptor 1 (Homo sapiens) (UniProt P17948); test: Inhibition of FLT1 at 1 uM relative to control
[18] = target: Receptor-type tyrosine-protein kinase FLT3 (Homo sapiens) (UniProt P36888); test: Inhibition of FLT3 at 1 uM relative to control
[19] = target: Serine/threonine-protein kinase mTOR (Homo sapiens) (UniProt P42345); test: Inhibition of FRAP1 at 1 uM relative to control
[20] = target: Insulin-like growth factor 1 receptor (Homo sapiens) (UniProt P08069); test: Inhibition of IGF1R at 1 uM relative to control
[21] = target: Inhibitor of nuclear factor kappa-B kinase subunit epsilon (Homo sapiens) (UniProt Q14164); test: Inhibition of IKK epsilon at 1 uM relative to control
[22] = target: Tyrosine-protein kinase JAK2 (Homo sapiens) (UniProt O60674); test: Inhibition of JAK2 at 1 uM relative to control
[23] = target: Mast/stem cell growth factor receptor Kit (Homo sapiens) (UniProt P10721); test: Inhibition of KIT at 1 uM relative to control
[24] = target: Mitogen-activated protein kinase 14 (Homo sapiens) (UniProt Q16539); test: Inhibition of MAPK14 at 1 uM relative to control
[25] = target: Hepatocyte growth factor receptor (Homo sapiens) (UniProt P08581); test: Inhibition of cMET at 1 uM relative to control
[26] = target: High affinity nerve growth factor receptor (Homo sapiens) (UniProt P04629); test: Inhibition of NTRK1 at 1 uM relative to control
[27] = target: Serine/threonine-protein kinase PLK1 (Homo sapiens) (UniProt P53350); test: Inhibition of PLK1 at 1 uM relative to control
[28] = tested on: RAF proto-oncogene serine/threonine-protein kinase (Homo sapiens), P04049 [Y340D,Y341D]; test: Inhibition of cRaf Y340D/Y341D mutant at 1 uM relative to control
[29] = target: Proto-oncogene tyrosine-protein kinase receptor Ret (Homo sapiens) (UniProt P07949); test: Inhibition of RET at 1 uM relative to control
[30] = target: Proto-oncogene tyrosine-protein kinase Src (Homo sapiens) (UniProt P12931); test: Inhibition of SRC at 1 uM relative to control
[31] = target: Angiopoietin-1 receptor (Homo sapiens) (UniProt Q02763); test: Inhibition of TEK at 1 uM relative to control
[32] = target: Phosphatidylinositol 4,5-bisphosphate 3-kinase catalytic subunit gamma isoform (Homo sapiens) (UniProt P48736); test: Inhibition of PIK3CG at 1 uM relative to control
[33] = target: Glycogen synthase kinase-3 beta (Homo sapiens) (UniProt P49841); test: Inhibition of GSK3-beta at 1 uM relative to control
[34] = target: 3-phosphoinositide-dependent protein kinase 1 (Homo sapiens) (UniProt O15530); test: Inhibition of PDK1 at 1 uM relative to control

Chain of Aurora kinase A (Homo sapiens) (O14965 whole entry): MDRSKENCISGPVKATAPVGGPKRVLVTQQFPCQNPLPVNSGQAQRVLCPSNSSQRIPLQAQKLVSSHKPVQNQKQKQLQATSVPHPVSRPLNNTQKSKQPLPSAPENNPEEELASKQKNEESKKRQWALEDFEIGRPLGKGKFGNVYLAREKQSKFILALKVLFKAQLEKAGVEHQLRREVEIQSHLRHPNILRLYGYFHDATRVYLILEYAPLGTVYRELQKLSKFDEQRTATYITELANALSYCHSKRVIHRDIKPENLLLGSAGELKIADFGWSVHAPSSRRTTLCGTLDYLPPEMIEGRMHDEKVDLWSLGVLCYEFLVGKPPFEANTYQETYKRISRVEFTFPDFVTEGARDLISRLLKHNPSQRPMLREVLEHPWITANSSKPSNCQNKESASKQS
Chain of Aurora kinase B (Homo sapiens) (Q96GD4 whole entry): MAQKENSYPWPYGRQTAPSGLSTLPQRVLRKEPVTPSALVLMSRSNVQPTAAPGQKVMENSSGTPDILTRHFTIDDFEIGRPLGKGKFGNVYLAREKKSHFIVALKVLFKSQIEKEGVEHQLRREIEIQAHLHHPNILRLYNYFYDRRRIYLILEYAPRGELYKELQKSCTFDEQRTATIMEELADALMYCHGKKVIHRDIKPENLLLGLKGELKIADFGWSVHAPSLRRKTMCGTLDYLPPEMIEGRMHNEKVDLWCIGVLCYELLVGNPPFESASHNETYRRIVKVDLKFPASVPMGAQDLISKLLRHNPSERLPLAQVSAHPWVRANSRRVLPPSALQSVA
Chain of RAC-alpha serine/threonine-protein kinase (Homo sapiens) (P31749 whole entry): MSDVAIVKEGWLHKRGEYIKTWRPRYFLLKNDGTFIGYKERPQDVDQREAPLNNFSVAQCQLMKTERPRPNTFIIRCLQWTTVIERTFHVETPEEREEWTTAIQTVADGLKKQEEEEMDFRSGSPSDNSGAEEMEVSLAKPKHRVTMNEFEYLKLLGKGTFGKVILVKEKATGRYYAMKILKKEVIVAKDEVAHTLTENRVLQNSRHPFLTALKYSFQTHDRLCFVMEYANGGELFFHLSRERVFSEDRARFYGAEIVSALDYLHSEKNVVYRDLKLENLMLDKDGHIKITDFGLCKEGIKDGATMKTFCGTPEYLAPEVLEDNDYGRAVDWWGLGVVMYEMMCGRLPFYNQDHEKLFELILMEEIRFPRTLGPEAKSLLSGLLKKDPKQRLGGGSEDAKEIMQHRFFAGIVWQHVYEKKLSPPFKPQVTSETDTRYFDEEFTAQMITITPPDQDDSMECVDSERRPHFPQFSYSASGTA
Chain of Tyrosine-protein kinase ABL1 (Homo sapiens) (P00519 whole entry): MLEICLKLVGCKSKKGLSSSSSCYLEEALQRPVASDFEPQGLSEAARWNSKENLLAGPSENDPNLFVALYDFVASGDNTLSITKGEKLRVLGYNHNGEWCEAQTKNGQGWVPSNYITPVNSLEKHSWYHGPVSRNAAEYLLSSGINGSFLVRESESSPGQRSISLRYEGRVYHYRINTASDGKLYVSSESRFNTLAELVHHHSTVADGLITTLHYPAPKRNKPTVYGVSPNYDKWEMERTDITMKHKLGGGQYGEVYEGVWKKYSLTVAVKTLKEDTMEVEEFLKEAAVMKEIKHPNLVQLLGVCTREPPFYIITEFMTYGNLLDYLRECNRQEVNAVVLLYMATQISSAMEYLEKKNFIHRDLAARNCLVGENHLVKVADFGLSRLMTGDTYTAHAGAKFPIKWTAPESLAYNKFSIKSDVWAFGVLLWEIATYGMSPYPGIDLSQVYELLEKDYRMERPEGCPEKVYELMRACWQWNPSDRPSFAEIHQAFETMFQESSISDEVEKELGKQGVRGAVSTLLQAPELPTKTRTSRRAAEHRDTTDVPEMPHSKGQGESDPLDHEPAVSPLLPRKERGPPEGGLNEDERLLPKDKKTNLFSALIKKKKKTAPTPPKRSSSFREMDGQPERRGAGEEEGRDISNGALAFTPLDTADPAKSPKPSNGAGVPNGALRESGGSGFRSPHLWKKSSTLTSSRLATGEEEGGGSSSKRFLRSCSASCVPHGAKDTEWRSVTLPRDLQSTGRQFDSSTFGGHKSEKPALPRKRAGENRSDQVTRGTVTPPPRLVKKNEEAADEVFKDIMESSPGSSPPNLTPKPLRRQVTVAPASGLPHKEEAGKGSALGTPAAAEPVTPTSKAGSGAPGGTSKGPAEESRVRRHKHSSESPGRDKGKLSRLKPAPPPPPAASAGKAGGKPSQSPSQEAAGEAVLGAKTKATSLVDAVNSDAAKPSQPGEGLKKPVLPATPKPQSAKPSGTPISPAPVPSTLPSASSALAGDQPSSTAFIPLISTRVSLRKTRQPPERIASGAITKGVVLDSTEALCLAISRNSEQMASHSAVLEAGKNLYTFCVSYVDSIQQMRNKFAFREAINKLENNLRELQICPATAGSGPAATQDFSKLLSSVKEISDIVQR
Chain of Epidermal growth factor receptor (Homo sapiens) (P00533 whole entry): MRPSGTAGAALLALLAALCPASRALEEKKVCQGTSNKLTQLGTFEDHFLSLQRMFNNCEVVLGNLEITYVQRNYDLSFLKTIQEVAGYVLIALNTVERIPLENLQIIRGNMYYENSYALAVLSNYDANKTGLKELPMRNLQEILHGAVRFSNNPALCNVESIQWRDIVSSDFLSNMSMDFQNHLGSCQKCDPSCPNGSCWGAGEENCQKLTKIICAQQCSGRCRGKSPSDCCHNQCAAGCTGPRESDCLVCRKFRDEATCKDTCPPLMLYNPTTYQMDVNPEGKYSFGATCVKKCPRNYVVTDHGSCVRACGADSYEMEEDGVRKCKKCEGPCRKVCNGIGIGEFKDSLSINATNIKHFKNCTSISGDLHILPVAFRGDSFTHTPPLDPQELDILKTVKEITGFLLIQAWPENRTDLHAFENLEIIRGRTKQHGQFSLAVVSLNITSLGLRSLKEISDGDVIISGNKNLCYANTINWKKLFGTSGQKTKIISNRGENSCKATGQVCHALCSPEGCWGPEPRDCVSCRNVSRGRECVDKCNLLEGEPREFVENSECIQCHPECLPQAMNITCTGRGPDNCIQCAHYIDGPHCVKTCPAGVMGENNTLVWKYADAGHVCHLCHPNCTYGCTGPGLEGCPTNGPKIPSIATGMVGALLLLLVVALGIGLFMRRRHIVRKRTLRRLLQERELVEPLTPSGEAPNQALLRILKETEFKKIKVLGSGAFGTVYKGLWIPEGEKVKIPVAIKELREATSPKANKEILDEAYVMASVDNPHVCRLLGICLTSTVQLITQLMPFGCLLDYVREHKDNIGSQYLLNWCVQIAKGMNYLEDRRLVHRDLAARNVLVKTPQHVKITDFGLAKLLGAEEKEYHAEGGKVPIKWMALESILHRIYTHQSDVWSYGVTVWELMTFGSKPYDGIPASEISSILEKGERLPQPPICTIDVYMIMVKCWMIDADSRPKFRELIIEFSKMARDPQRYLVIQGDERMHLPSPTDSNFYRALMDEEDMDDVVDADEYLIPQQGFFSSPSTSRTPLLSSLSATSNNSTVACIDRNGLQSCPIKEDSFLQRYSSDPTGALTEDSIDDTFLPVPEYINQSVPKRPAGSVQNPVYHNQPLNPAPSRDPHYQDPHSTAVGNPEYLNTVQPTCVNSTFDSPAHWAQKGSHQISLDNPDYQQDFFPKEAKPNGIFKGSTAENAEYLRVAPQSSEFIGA
Chain of Vascular endothelial growth factor receptor 1 (Homo sapiens) (P17948 whole entry): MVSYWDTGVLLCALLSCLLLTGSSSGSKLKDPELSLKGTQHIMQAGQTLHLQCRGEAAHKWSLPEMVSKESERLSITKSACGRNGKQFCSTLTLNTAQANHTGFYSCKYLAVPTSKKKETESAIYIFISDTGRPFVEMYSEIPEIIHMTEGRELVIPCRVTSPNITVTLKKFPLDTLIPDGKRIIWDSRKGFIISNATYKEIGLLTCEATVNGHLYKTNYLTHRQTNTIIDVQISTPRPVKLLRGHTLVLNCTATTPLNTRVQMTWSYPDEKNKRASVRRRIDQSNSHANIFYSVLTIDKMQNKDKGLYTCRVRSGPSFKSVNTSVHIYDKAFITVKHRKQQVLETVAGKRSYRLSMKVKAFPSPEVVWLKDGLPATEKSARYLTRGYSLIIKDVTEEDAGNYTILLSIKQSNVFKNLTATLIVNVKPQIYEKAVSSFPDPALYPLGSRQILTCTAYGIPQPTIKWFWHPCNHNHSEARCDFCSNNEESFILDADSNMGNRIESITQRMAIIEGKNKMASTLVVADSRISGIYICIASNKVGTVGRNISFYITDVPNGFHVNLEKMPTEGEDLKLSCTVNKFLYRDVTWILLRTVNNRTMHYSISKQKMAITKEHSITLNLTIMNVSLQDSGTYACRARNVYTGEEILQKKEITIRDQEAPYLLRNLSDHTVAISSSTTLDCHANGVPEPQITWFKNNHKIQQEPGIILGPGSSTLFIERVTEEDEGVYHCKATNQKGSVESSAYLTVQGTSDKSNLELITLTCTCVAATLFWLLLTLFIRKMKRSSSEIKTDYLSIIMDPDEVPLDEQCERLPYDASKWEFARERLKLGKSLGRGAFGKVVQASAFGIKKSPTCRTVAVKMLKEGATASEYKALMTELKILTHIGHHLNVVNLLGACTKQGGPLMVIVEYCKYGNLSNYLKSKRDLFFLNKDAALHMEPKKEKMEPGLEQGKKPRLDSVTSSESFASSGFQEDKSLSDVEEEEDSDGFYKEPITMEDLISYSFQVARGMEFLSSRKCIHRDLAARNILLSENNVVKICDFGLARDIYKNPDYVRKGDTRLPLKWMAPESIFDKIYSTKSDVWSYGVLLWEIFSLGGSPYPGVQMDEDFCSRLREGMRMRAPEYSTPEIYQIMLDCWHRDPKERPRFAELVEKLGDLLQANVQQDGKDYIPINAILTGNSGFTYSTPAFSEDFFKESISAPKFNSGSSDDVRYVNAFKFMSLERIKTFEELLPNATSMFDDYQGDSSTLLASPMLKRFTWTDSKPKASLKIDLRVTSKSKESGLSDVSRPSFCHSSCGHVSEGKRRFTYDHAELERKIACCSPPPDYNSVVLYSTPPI

COc1ccc(/C=N/Nc2[nH]nc(C)c2C(=O)NCCc2cccnc2)cc1
IC50 [1]: 1480 nM

COc1ccc(/C=N/Nc2[nH]nc(C)c2C(=O)NCCc2c[nH]cn2)cc1
IC50 [1]: 1940 nM

COc1ccc(/C=N/Nc2[nH]nc(C)c2C(=O)OCc2ccccc2)cc1
IC50 [1]: 5250 nM

CCOC(=O)c1c(C)n[nH]c1N/N=C/c1cccc2[nH]ccc12
inhibition [2]: 50.3% | IC50 [1]: 13700 nM

COc1ccc(/C=N/Nc2[nH]nc(C)c2C(=O)NCc2ccc(OC)cc2)cc1
IC50 [1]: 1620 nM

COc1ccc(/C=N/Nc2[nH]nc(C)c2C(=O)Nc2cccc(OC)c2)cc1
IC50 [1]: 449 nM

COc1ccc(/C=N/Nc2[nH]nc(C)c2C(=O)Nc2ccc(N(C)C)cc2)cc1
IC50 [1]: 1570 nM

COc1ccc(/C=N/Nc2[nH]nc(C)c2C(=O)Nc2ccc(OC)cc2)cc1
IC50 [1]: 460 nM

COc1ccc(/C=N/Nc2[nH]nc(C)c2C(=O)NCCc2ccc(OC)cc2)cc1
IC50 [1]: 1580 nM

CCOC(=O)c1c(C)n[nH]c1N/N=C/c1ccccc1
inhibition [2]: 16.4%

COc1ccc(/C=N/Nc2[nH]nc(C)c2C(=O)N(C)Cc2ccccc2)cc1
IC50 [1]: > 50000 nM

COc1ccc(/C=N/Nc2[nH]nc(C)c2C(=O)NCc2cccc(OC)c2)cc1
IC50 [1]: 838 nM

COc1ccc(/C=N/Nc2[nH]nc(C)c2C(=O)NCCc2cccc(OC)c2)cc1
IC50 [1]: 2900 nM

CCOC(=O)c1c(C)n[nH]c1N/N=C(\C)c1ccc(OC)cc1
inhibition [2]: 18.2%

CCOC(=O)c1c(C)n[nH]c1N/N=C/c1ccc2[nH]ccc2c1
inhibition [2]: 50% | IC50 [1]: 11500 nM

COc1ccc(/C=N/Nc2[nH]nc(C)c2C(=O)NCc2cccc(NC(C)=O)c2)cc1
IC50 [1]: 1750 nM

COc1ccc(/C=N/Nc2[nH]nc(C)c2C(=O)N(C)c2ccccc2)cc1
IC50 [1]: > 50000 nM

CCOC(=O)c1c(C)n[nH]c1N/N=C/c1ccc(N2CCN(C)CC2)cc1
inhibition [2]: 41%

COc1ccc(/C=N/Nc2[nH]nc(C)c2C(=O)NCCc2ccccc2)cc1
IC50 [1]: 1350 nM

COc1ccc(/C=N/Nc2[nH]nc(C)c2C(=O)Nc2ccccc2OC)cc1
IC50 [1]: 1090 nM

COc1ccc(/C=N/Nc2[nH]nc(C)c2C(=O)NCc2ccccc2)cc1
IC50 [1]: 1580 nM

CCOC(=O)c1c(C)n[nH]c1N/N=C/c1ccc(-c2ccccc2)cc1
inhibition [2]: 27.5%

COc1ccc(/C=N/Nc2[nH]nc(C)c2C(=O)Nc2ccccc2)cc1
IC50 [1]: 804 nM

COc1ccc(/C=N/Nc2[nH]nc(C)c2C(=O)Nc2ccc(OC)c(OC)c2)cc1
IC50 [1]: 960 nM

COc1ccc(/C=N/Nc2[nH]nc(C)c2C(=O)Nc2cccc(NC(C)=O)c2)cc1
Activity [3]: Dose-dependent effect | Activity [4]: Dose-dependent effect | inhibition [5]: 17% | inhibition [6]: 13% | inhibition [7]: 1% | inhibition [8]: 31% | inhibition [9]: 91% | inhibition [10]: 36% | inhibition [11]: 45% | inhibition [12]: 48% | inhibition [13]: 21% | inhibition [14]: 8% | inhibition [15]: 51% | inhibition [16]: 26% | inhibition [17]: 27% | inhibition [18]: 48% | inhibition [19]: -6% | inhibition [20]: 11% | inhibition [21]: -8% | inhibition [22]: 56% | inhibition [23]: 61% | inhibition [24]: 19% | inhibition [25]: 19% | inhibition [26]: 66% | inhibition [27]: 11% | inhibition [28]: -1% | inhibition [29]: 76% | inhibition [30]: 33% | inhibition [31]: 4% | inhibition [32]: -3% | inhibition [33]: 32% | inhibition [34]: 17%

COc1ccc(/C=N/Nc2[nH]nc(C)c2C(=O)NCCc2c[nH]c3ccccc23)cc1
IC50 [1]: 1070 nM

COc1ccc(/C=N/Nc2[nH]nc(C)c2C(=O)NCCCc2ccccc2)cc1
IC50 [1]: 1940 nM

COc1ccc(/C=N/Nc2[nH]nc(C)c2C(=O)Nc2ccc(F)cc2)cc1
IC50 [1]: 1450 nM

COc1ccc(/C=N/Nc2[nH]nc(C)c2C(=O)Nc2ccc(NC(C)=O)cc2)cc1
IC50 [1]: 719 nM

CCOC(=O)c1c(C)n[nH]c1N/N=C/Cc1ccccc1
inhibition [2]: 3.6%

CCOC(=O)c1c(C)n[nH]c1N/N=C/c1ccc(F)cc1
inhibition [2]: 36.5%

CCOC(=O)c1c(C)n[nH]c1N/N=C/c1ccc(OC)cc1
inhibition [2]: 33.9% | IC50 [1]: 15100 nM

Reference: ChEMBL document CHEMBL1140919, “Structure-based drug design of novel Aurora kinase A inhibitors: structural basis for potency and specificity” (J Med Chem, 2009)
